Screens deposited in PubChem by several laboratories.
Shown are actives, neighbours in structure and some others; about 0.68% of the full set was active somewhere.
Furin inh: human furin inhibitors, primary screen, biochemical, fluorescence intensity; P09958; purified furin, fluorogenic substrate cleavage; inhibition, % at 20 µM or 30 µM; hit rate 0.061% among 220,000; in the data active = inhibition above about 25%
TNAP inh noacc: human TNAP enzyme inhibitors, primary screen, biochemical, luminescent, no phosphate acceptor, uHTS; Alkaline phosphatase, tissue-nonspecific isozyme (Homo sapiens), P05186; purified TNAP, CDP-star luminescence, 30 min; inhibition, % at 20 µM; hit rate 0.26% among 200,000; AID 1012, 2008;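 active = tissue-nonspecific alkaline phosphatase inhibition above about 50% at 20 µM in the single-dose screen, limit read from the data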;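 also: 0% = DMSO negative control and 100% = EDTA positive control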
Target sequence (P05186 whole entry, looked up): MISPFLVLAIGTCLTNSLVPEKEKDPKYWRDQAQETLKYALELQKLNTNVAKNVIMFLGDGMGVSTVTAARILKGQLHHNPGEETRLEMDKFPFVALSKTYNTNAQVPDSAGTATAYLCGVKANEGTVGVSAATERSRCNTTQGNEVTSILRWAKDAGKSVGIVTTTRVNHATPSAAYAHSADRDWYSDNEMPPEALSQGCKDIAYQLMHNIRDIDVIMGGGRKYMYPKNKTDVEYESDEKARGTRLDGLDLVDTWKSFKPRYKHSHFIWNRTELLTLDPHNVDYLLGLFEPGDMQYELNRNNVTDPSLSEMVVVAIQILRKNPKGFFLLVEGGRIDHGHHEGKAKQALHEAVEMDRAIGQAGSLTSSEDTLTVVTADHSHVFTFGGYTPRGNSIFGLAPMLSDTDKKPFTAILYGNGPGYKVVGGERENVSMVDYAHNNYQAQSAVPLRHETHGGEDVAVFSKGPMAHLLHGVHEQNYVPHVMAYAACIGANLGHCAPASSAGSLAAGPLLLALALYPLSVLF
Pf gamet viab: late stage P. falciparum gametocyte viability inhibitors, primary screen, ATP luminescence, HTS; hit rate 0.065% among 150,000; P. falciparum stage V gametocytes, 24 h; inhibition, % at 10.9 µM;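 active = inhibition above the mean plus 3 SD of compounds within the control limits, set per campaign, cut at about 38% in these data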;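 also: 0% = DMSO wells and 100% = medium only without gametocytes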
HMGR II inh: inhibitors of E. faecalis class II HMGR, primary screen, biochemical, Enterococcus faecalis. HMG-CoA reductase (Enterococcus faecalis, mvaE). purified E. faecalis HMGR, NADPH absorbance 340 nm kinetic. inhibition, % at 10 µM. hit rate 0.41% among 190,000. AID 1066, 2008;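 active = inhibition above a set limit, the median over all tested compounds plus 3 SD, cut at about 9.5% in these data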;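 also: enzyme runs in reverse so mevalonate oxidation gives rising NADPH absorbance; 0% = complete reaction with DMSO and 100% = background rate lacking mevalonate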
TNAP inh hiacc: human TNAP enzyme inhibitors, primary screen, biochemical, luminescent, high phosphate acceptor level, uHTS. Alkaline phosphatase, tissue-nonspecific isozyme (Homo sapiens), P05186. AID 1135, 2008. inhibition, % at 20 µM. hit rate 0.03% among 200,000. purified TNAP, CDP-star luminescence, 1 M DEA;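 active = over 50% inhibition of tissue-nonspecific alkaline phosphatase at 20 µM in the single-dose screen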;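 also: plate controls were DMSO wells for no effect and EDTA-quenched wells as full inhibition for full effect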
TNAP act hiacc: TNAP activators at high phosphate acceptor level, primary screen, biochemical, luminescence, uHTS; AID 1136, 2008; activation factor at 20 µM; Alkaline phosphatase, tissue-nonspecific isozyme (Homo sapiens), P05186; purified TNAP, CDP-star luminescence, 1 M DEA, 30 min; hits give high values; 0 = EDTA background, 1 = DMSO-only activity; 200,000 tested, under 10 active;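 active = activation factor at least 2 at 20 µM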
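Measured by: Luminescent substrate turnover signal | Test system: Human TNAP | Input: TNAP 1/800 final | Dosing: 20 µM single point | Schedule: 30 min, room temperature | Controls: EDTA wells as negative control, DMSO wells as positive control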
Numbers without * were called inactive; . = no result shown.

SMILES	Furin inh	TNAP inh noacc	Pf gamet viab	HMGR II inh	TNAP inh hiacc	TNAP act hiacc
Cc1c(CNC2CCCC2)c(C(=O)O)c(C)n1Cc1ccccc1	-8	-14	-9	1	1	1
Cc1c(C=O)c(C=O)c(C)n1Cc1ccccc1	3	-5	-14	-3	0	1
CC(C)NC(=O)CSc1nc2ccccc2n1CC(=O)N(C(C)C)C(C)C	-34	-4	2	23*	-5	1.1
O=C1Nc2ccccc2N(O)N1c1cc(-c2ccccc2)[nH]n1	-11	81*	-19	-6	-2	1
COC(=O)N/N=C/c1cn(Cc2ccccc2Cl)c2ccccc12	-15	-10	9	-2	-3	1
O=C(O)c1cc(-c2ccc3c(c2)OCCO3)n[nH]1	-26	58*	.	6	-7	1.1
C[C@@H]1O[C@@H](Oc2c(-c3cc(O)c(O)c(O)c3)oc3cc(O)cc(O)c3c2=O)[C@H](O)[C@H](O)[C@H]1O	7	52*	.	5	12	0.9
Cc1nn(Cc2ccc(Br)cc2)c(C)c1NC(=O)c1nn(C)cc1Cl	-15	-4	.	-1	1	1
Cc1[nH]nc2c1C(CCc1ccccc1)C(C#N)=C(N)O2 (centres undefined)	.	14	.	27*	0	1
COc1ccc2[nH]cc(C(=O)CCl)c2c1	-17	.	-15	.	.	.
O=[N+]([O-])c1cccnc1N1CCC(c2cc(-c3ccc(Cl)cc3Cl)n[nH]2)CC1	-3	79*	.	5	0	1
COc1ccc(-c2cc(-n3c(C(F)(F)F)nc4ccccc43)n(CCC#N)n2)cc1	-20	-10	.	13*	-6	1.1
CCNC(=S)NNC(=O)c1cc(-c2cc(C)ccc2C)nc2ccccc12	-7	-21	.	-4	-2	1
Cc1ccccc1Nc1nc(N)nc(CN2CCN(Cc3ccc4c(c3)OCO4)CC2)n1	-25	-8	2	17*	-7	1.1
O=C(c1cc([N+](=O)[O-])ccc1Cl)N1CCN(c2ccccn2)CC1	-17	-4	.	11*	-1	1
Cc1[nH]nc2c1C(c1ccco1)C(C#N)=C(N)O2 (centres undefined)	-23	20	.	3	9	0.9
COc1ccc(/C=C/C(=O)OCC(=O)NCc2ccco2)cc1OC	-12	-7	12	-8	1	1
CCCCn1c(=O)c2ccccc2c2ccccc2c1=O	-12	-7	.	32*	0	1
Cc1ccc(C)c(N2CCN(C(=O)Cc3ccc(-n4c(=O)[nH]c5ccsc5c4=O)cc3)CC2)c1	-9	-10	39*	-3	-2	1
CCCc1nnc(NC(=O)c2c(O)c3cccc4c3n(c2=O)CCC4)s1	.	6	.	.	1	1
COc1ccc(/C(C)=N/NC(=S)NCCc2ccccc2)cc1	-17	-54	39*	1	0	1
COC(=O)c1cc(-c2ccc(Cl)cc2Cl)n[nH]1	-13	81*	8	-8	2	1
COc1ccc(CNC(=O)C/C(C)=N/NC(=O)COc2ccc(C)cc2Br)cc1	-29	2	-1	-3	-1	1
COC(=O)c1ccc(NC(=O)Nc2ccccc2C)cc1	-20	-34	-5	-1	-5	1
Cc1ccc2nc(-c3sc4nc(C)ccc4c3N)[nH]c2c1	2	-11	10	26*	6	0.9
SMILES	Furin inh	TNAP inh noacc	Pf gamet viab	HMGR II inh	TNAP inh hiacc	TNAP act hiacc
Cc1ccc(CNC(=O)C2COc3ccccc3O2)cc1 (centres undefined)	5	-12	31	-5	-6	1.1
COc1ccc(/C=N/NC(=O)c2cc(-c3cccn3C)n[nH]2)cc1OC	-24	94*	-12	0	3	1
COc1ccc(-n2c(C)cc(C)c(C(C)=O)c2=S)cc1	-15	-9	13	1	-4	1
O=C(CNC(=O)c1ccco1)N/N=C/c1c[nH]c2ccccc12	-14	-8	-6	9.7*	-4	1
Cc1nc(/N=C(\N)N(C)C)[nH]c(=O)c1C	-31	.	.	.	.	.
CN(NC1OC(=O)c2ccccc21)c1ccccc1[N+](=O)[O-] (centres undefined)	1	.	13	.	.	.
c1ccc(-n2ncc3c2ncn2cnnc32)cc1	-12	76*	.	-2	9	0.9
COc1ccc(CCn2c(SCCN3CCCCC3)nc3ccccc3c2=O)cc1OC	-10	-2	4	1	-5	1.1
COc1ccc(N2C(=O)C(CN3CCCCC3)C2c2ccccc2)cc1 (centres undefined)	-22	-6	3	15*	-9	1.1
CCOc1ccc(-n2c(COc3ccc(C)cc3)nnc2SCC(N)=O)cc1	-1	-2	.	-5	-5	1
N/C(Cc1ccc([N+](=O)[O-])cc1)=N\OC(=O)CC1CCCCC1	-23	-12	59*	-2	5	1
C/C(=N\NC(=O)CSCc1ccccc1Cl)c1cc(O)ccc1O	-6	75*	-40	3	6	0.9
CN(C)/C=C/c1oc2ccc(O)cc2c1[N+](=O)[O-]	0	48	-39	-3	52*	0.5
S=C(NCCCN1CCOCC1)Nc1ccc(Cl)c(Cl)c1	-18	-13	.	0	0	1
O=C(O)c1cc(NN=Nc2ccc(Br)cc2)cc([N+](=O)[O-])c1	-1	.	6	.	.	.
CCOC(=O)CSc1nc2ccccc2n1CC(=O)N(C(C)C)C(C)C	-18	-10	.	-2	-3	1
Fc1ccc(-c2cc(C(F)(F)F)nc(NCc3cccs3)n2)cc1	-21	-4	.	2	0	1
COc1ccccc1C(=O)NC(C)C(c1cccs1)N1CCOCC1 (centres undefined)	31*	-12	28	-6	-6	1.1
N#C/C(=C\C1=C(N2CCOCC2)C(=C\c2ccc(Cl)cc2)/CC1)C(=O)Nc1ccccc1F	-15	48	15	2	41	0.6
Cc1onc(-c2ccccc2)c1C(=O)OCC(=O)NCc1ccc(F)cc1	-9	-4	4	-4	-6	1.1
CCN1C(=O)[C@H]2[C@@H](c3ccc(C)cc3)N3C(=O)N(c4ccc(OC)cc4)C(=O)[C@@]3(C)[C@H]2C1=O	.	.	-3	.	.	.
O=c1oc(CCCO)cc2ccc(/C=C/c3cccc([N+](=O)[O-])c3)cc12	.	.	-14	.	.	.
O=C(/C=C/Nc1ccc(F)cc1F)c1ccco1	-26	-11	.	-7	-2	1
